ChEMBL document CHEMBL2157988, “Isolation, characterization and cytotoxic activity of benzophenone glucopyranosides from Mahkota Dewa (Phaleria macrocarpa (Scheff.) Boerl)” (Bioorg Med Chem Lett, 2012)
Calls of active or inactive are those of the source. The rule behind the calls is not given here.

How the values were obtained:
Assay type in all cases: functional, cell-based
[1] = Cytotoxicity against human EC109 cells after 72 hrs by SRB assay; details: ECa-109, 72 h
In short: (§1)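 Cells in DMEM with 10% FBS and 1% penicillin/streptomycin; log-phase cells trypsinized and seeded at 5000 cells/well. DMSO stocks diluted 1000-fold in medium (<0.1% DMSO); final 100 down to 1.5625 μM in twofold steps, 72 h. Fixed with 50% TCA, stained 0.4% SRB, solubilized in 10 mM Tris base pH 10.5, OD 515 nm; IC50 calculated.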

PC-3 = test: Cytotoxicity against human PC3 cells after 72 hrs by SRB assay; details: PC-3, 72 h; in short: as §1
MGC-803 [2] = test: Cytotoxicity against human MGC803 cells after 72 hrs by SRB assay; details: MGC-803, 72 h; in short: as §1
MGC-803 [3] = test: Cytotoxicity against human L-NAC-pretreated MGC803 cells incubated 2 hr post-L-NAC addition measured after 72 hrs by SRB assay
In short: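 MGC-803 cells in DMEM/10% FBS, seeded 5000 cells/well, preincubated with or without 5 mM L-NAC (ROS scavenger) for 2 h before compound addition. Compound final 100 to 1.5625 μM (twofold series, <0.1% DMSO), 72 h. SRB readout after TCA fixation, OD 515 nm; IC50 (50% cell death) calculated.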

[4] = Cytotoxicity against human EC9706 cells after 72 hrs by SRB assay; details: EC9706, 72 h; in short: as §1

Row | Compound | IC50 [1] [µM] | IC50 (PC-3) [µM] | IC50 (MGC-803 [2]) [µM] | Activity (MGC-803 [3]) | IC50 [4] [µM]
1 | COc1cc(OCCCN2CCCCC2)c(C(=O)c2ccc(OCc3ccccc3)cc2)c(OCc2ccccc2)c1 | 5.14 | 3.47 | 3.12 | Active | 4.97
2 | CCCCOc1ccc(C(=O)c2c(OCCCC)cc(OC)cc2O[C@@H]2O[C@H](CO)[C@@H](O)[C@H](O)[C@H]2O)cc1 | 29 | 32 | 49.2 | – | 41.8
3 | COc1cc(O)c(C(=O)c2ccc(OCc3ccccc3)cc2)c(OCc2ccccc2)c1 | > 100 | > 100 | > 100 | – | > 100
4 | COc1cc(OC)c(C(=O)c2ccc(O)cc2)c(O[C@@H]2O[C@H](CO)[C@@H](O)[C@H](O)[C@H]2O)c1 | > 100 | > 100 | > 100 | – | > 100
5 | CCOc1ccc(C(=O)c2c(OCC)cc(OC)cc2O[C@@H]2O[C@H](CO)[C@@H](O)[C@H](O)[C@H]2O)cc1 | > 100 | > 100 | > 100 | – | > 100
6 | COc1cc(OCC2CO2)c(C(=O)c2ccc(OCC3CO3)cc2)c(O[C@@H]2O[C@H](CO)[C@@H](O)[C@H](O)[C@H]2O)c1 (stereo partly drawn) | > 100 | > 100 | > 100 | – | > 100
7 | CCCC(=O)OC[C@H]1O[C@@H](Oc2cc(OC)cc(OC(=O)CCC)c2C(=O)c2ccc(OC(=O)CCC)cc2)[C@H](OC(=O)CCC)[C@@H](OC(=O)CCC)[C@@H]1OC(=O)CCC | > 100 | > 100 | > 100 | – | > 100
8 | COc1cc(O)c(C(=O)c2ccc(O)cc2)c(O[C@@H]2O[C@H](CO)[C@@H](O)[C@H](O)[C@H]2O)c1 [MAHKOSIDE A] | > 100 | > 100 | > 100 | – | > 100
9 | COc1cc(O)c(C(=O)c2ccc(O)cc2)c(O[C@@H]2O[C@H](COC(C)=O)[C@@H](O)[C@H](O)[C@H]2O)c1 [MAHKOSIDE B] | > 100 | > 100 | > 100 | – | > 100
10 | COc1cc(OCc2ccccc2)c(C(=O)c2ccc(OCc3ccccc3)cc2)c(O[C@@H]2O[C@H](CO)[C@@H](O)[C@H](O)[C@H]2O)c1 | 22.7 | 28.9 | 44.3 | – | 41.1
11 | COc1cc(OC(C)=O)c(C(=O)c2ccc(OC(C)=O)cc2)c(O[C@@H]2O[C@H](COC(C)=O)[C@@H](OC(C)=O)[C@H](OC(C)=O)[C@H]2OC(C)=O)c1 | 50.7 | 34.1 | 47.3 | – | 86.1
12 | COc1cc(OC(=O)c2ccccc2)c(C(=O)c2ccc(OC(=O)c3ccccc3)cc2)c(O[C@@H]2O[C@H](COC(=O)c3ccccc3)[C@@H](OC(=O)c3ccccc3)[C@H](OC(=O)c3ccccc3)[C@H]2OC(=O)c2ccccc2)c1 | > 100 | > 100 | > 100 | – | > 100
13 | C=CCOc1ccc(C(=O)c2c(OCC=C)cc(OC)cc2O[C@@H]2O[C@H](CO)[C@@H](O)[C@H](O)[C@H]2O)cc1 | > 100 | > 100 | > 100 | – | > 100
14 | COc1cc(OC(=O)c2ccc(Cl)cc2)c(C(=O)c2ccc(OC(=O)c3ccc(Cl)cc3)cc2)c(O[C@@H]2O[C@H](COC(=O)c3ccc(Cl)cc3)[C@@H](OC(=O)c3ccc(Cl)cc3)[C@H](OC(=O)c3ccc(Cl)cc3)[C@H]2OC(=O)c2ccc(Cl)cc2)c1 | > 100 | > 100 | > 100 | – | > 100
15 | COc1cccc(COc2ccc(C(=O)c3c(OCc4cccc(OC)c4)cc(OC)cc3O[C@@H]3O[C@H](CO)[C@@H](O)[C@H](O)[C@H]3O)cc2)c1 | 12.3 | 6.92 | 18.4 | – | 20.9
16 | COc1ccc(COc2ccc(C(=O)c3c(OCc4ccc(OC)cc4)cc(OC)cc3O[C@@H]3O[C@H](CO)[C@@H](O)[C@H](O)[C@H]3O)cc2)cc1 | 17.1 | 11.7 | 28.2 | – | 20.5
17 | COc1cc(OCCCBr)c(C(=O)c2ccc(OCCCBr)cc2)c(O[C@@H]2O[C@H](CO)[C@@H](O)[C@H](O)[C@H]2O)c1 | 23.1 | 40 | 53.8 | – | 31.3
18 | COc1cc(OCCCBr)c(C(=O)c2ccc(OCc3ccccc3)cc2)c(OCc2ccccc2)c1 | > 100 | > 100 | > 100 | – | > 100
